This is an account of results in article PMC7442708 (SLAS discovery : advancing life sciences R & D, 2020).

One experiment deals with HES1 and HEY1. Particulars: cited from earlier work.
Experiment [1] relates to patient-derived xenograft models. Particulars: cited from earlier work.
The next experiment concerns KOPT-K1 cells. Particulars: compared to JURKAT; cited from earlier work.
For a further experiment, the system named is CUTLL1 cells. The experiment in a line: cell proliferation, cellular ATP. The following applies: 36 hours. The class given is cell-based.
Experiment [2] deals with Notch-dependent transcription. The experiment in a line: dual luciferase reporter assay. The experiment is classed as cell-based. Particulars: TK-Renilla luciferase control reporter (Table S1).
The subject of a further experiment is HPB-ALL cells. The experiment in a line: cell proliferation, cellular ATP. The following applies: 96 hours; compared to JURKAT. The class given is cell-based. In a few lines: (§1)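 HPB-ALL and TALL-1 cells (DSMZ), grown in RPMI 1640 with 15% FBS. Exposed to varying amounts of test compound for 96 h, a longer exposure chosen because these lines divide more slowly. Metabolically active cells measured as cellular ATP by CellTiter-Glo luminescence. Proliferation expressed relative to DMSO control; mean ± SEM, N = 3.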

In the next experiment the test system is TALL-1 cells. The experiment in a line: cell proliferation, cellular ATP. The experiment is classed as cell-based. Particulars: 96 hours; compared to JURKAT. Put shortly: as §1
A further experiment has as its system DND-41 cells. The experiment in a line: cell proliferation, cellular ATP. The following applies: 36 hours. The experiment is classed as cell-based. In a few lines: (§2)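 Cells kept in RPMI 1640 with 15% FBS (CCRF-CEM, DND-41) and exposed to test compound for 36 h. Cellular ATP was measured by CellTiter-Glo luminescence as an index of metabolically active cells. Proliferation is expressed relative to DMSO control; mean ± SEM, N = 3.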

In the next experiment the test system is CCRF-CEM cells. The experiment in a line: cell proliferation, cellular ATP. The experiment is classed as cell-based. Particulars: 36 hours. In a few lines: as §2
Experiment [3] has as its system Notch target genes HEY1 and HES1. The experiment in a line: RT-qPCR of endogenous gene expression in NICD-transfected HEK293T cells. The experiment is classed as cell-based. Particulars: 2.5 μM, 24 hours; normalized to beta actin. In a few lines: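 Total RNA extracted with TRIzol; cDNA reverse-transcribed from 1 μg RNA. Transcripts quantified by SYBR-based real-time PCR, normalized to beta-actin, and analyzed by the ΔΔCt method.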

For another experiment, the system named is JURKAT cells. The experiment in a line: cell proliferation, cellular ATP. The experiment is classed as cell-based. The following applies: 36 hours; compared to CCRF-CEM, DND-41 and CUTLL1. In a few lines: (§3)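 T-ALL cell lines exposed to test compound for 36 h; MOLT-4 grown in RPMI 1640 with 15% FBS. Cellular ATP measured by CellTiter-Glo luminescence as an index of metabolically active cells. Proliferation expressed relative to DMSO control; mean ± SEM, N = 3.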

Another experiment concerns MOLT4 cells. The experiment in a line: cell proliferation, cellular ATP. The class given is cell-based. The following applies: 36 hours. Put shortly: as §3
The target of experiment [4] is RBPJ occupancy (RBPJ-DNA interactions in cells) (Mus musculus, UniProt P31266). The experiment in a line: anti-RBPJ ChIP-qPCR in F9 cells. The experiment is classed as cell-based, murine. Particulars: 2.5 μM, 24 hours. Put shortly:
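Murine F9 cells, grown in DMEM with 10% FBS, exposed to 2.5 µM test compound for 24 h. About 4 million cells fixed; chromatin sonicated on ice for 12 cycles (30 s on/90 s off, 40% amplitude). ChIP with polyclonal anti-RBPJ (1:100) and protein A-agarose in 500 μL. Enriched DNA quantified by SYBR green real-time PCR; Actin B serves as negative region. Mean ± SEM, N = 3.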
On the technique in general: Real-time PCR tracks product formation cycle by cycle.

Experiment [5] addresses RBPJ occupancy (RBPJ-DNA interactions in cells) (Homo sapiens, UniProt Q06330). Put plainly: anti-RBPJ ChIP-qPCR in NICD-transfected HEK293T cells. Particulars: 2.5 μM, 24 hours. The experiment is classed as cell-based. Put shortly: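 HEK293T cells (DMEM, 10% FBS) co-transfected with Flag-NICD and 4xRBPJ-firefly luciferase. About 4 million cells were fixed and sonicated on ice (12 cycles, 30 s on/90 s off, 40% amplitude). ChIP used polyclonal anti-RBPJ (FC31, 1:100) with protein A-agarose. SYBR green qPCR; mean ± SEM, N = 3.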

Setting [6] is: site occupied in part through CTCF.

RBPJ occupancy (RBPJ-DNA interactions in cells) (Mus musculus, UniProt P31266), sequence (P31266 whole entry): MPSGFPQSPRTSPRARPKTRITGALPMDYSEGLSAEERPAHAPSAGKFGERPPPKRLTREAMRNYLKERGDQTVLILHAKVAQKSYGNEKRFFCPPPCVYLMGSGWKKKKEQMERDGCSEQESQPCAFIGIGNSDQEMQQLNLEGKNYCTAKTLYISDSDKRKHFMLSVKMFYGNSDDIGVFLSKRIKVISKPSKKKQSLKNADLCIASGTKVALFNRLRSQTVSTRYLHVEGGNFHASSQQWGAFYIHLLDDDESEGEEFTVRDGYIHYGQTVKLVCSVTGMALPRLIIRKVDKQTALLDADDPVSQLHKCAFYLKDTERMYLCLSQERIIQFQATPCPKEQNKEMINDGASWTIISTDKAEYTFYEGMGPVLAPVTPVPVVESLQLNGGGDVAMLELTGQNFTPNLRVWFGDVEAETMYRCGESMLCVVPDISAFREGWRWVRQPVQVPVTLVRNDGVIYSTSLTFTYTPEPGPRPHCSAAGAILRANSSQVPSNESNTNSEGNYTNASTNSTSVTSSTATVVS
RBPJ occupancy (RBPJ-DNA interactions in cells) (Homo sapiens, UniProt Q06330), sequence (Q06330 whole entry): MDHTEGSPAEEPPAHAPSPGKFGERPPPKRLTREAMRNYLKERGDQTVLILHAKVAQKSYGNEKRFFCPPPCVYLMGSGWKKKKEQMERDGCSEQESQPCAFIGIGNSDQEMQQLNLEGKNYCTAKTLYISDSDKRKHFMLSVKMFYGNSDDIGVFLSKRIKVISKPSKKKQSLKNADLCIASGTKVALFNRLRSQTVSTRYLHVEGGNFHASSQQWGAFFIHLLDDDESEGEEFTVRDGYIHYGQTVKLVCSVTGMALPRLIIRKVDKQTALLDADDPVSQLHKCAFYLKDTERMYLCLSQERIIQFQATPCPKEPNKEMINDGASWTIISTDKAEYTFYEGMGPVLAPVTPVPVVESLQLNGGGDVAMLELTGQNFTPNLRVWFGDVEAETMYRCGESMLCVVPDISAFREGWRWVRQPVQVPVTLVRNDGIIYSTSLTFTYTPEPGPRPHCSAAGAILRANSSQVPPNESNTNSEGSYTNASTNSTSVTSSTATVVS

With `C[C@H](NC(=O)Cc1cc(F)cc(F)c1)C(=O)N[C@H](C(=O)OC(C)(C)C)c1ccccc1` [DAPT], the “expression of the classic Notch targets HES1 and HEY1” value in the experiment with HES1 and HEY1 is on record as “decreases the expression”.
`CCOC(=O)COc1ccc(/C=C2\SC(=S)NC2=O)cc1OC` [IMR-1]: the tumor growth entry in experiment [1] is on record as “impairs tumor growth”.
In the case of `Cn1nccc1-c1ccc(C(N)=O)c(Oc2ccccc2F)c1` [RIN1], in the experiment with HES1 and HEY1, the “expression of the classic Notch targets HES1 and HEY1” value is given as “increases the expression”. Also, in the experiment with KOPT-K1 cells, the “sensitivity of Notch-addicted KOPT-K1 cells” value is listed as “as sensitive to RIN1 than Notch-independent JURKAT cells”.
As to `CC(=O)OC[C@H]1O[C@@H]([S-])[C@H](OC(C)=O)[C@@H](OC(C)=O)[C@@H]1OC(C)=O.CCP(CC)CC.[Au+]` [auranofin, Auranofin], in the experiment on CUTLL1 cells, the “sensitivity of proliferation (cellular ATP)” value (“sensitivity of proliferation” below) is listed as “significantly more sensitive to auranofin than JURKAT”. In [2], the “transcription from the TK promoter” value is “decreases transcription from the TK promoter”. Besides, in the experiment with HPB-ALL cells, the “proliferation (cellular ATP)” value was “decreased the proliferation”. Further, in the experiment on TALL-1 cells, the “proliferation (cellular ATP)” value is recorded as “decreased the proliferation”. For the same compound, in the experiment with DND-41 cells, the “sensitivity of proliferation” value is reported as “significantly more sensitive to auranofin than JURKAT”. In addition, the “sensitivity of proliferation” value with CCRF-CEM cells is “significantly more sensitive to auranofin than MOLT-4”. Moreover, in experiment [3], the “expression of HES1” value was “significantly decreased”, the “expression of HEY1” value was “significantly decreased” and the “expression of Notch-independent TCERG1” value was “remained unchanged”. The “sensitivity of proliferation” value in the experiment with JURKAT cells is “most resistant”. For the same compound, the “sensitivity of proliferation” value in the experiment on MOLT4 cells is “more sensitive to auranofin than JURKAT”. Further, in experiment [4] (direct RBPJ binding site), the “RBPJ occupancy at the HES1 promoter” value is “decreased RBPJ occupancy” and the “RBPJ occupancy at the ZFP334 promoter” value is listed as “decreased RBPJ occupancy”. Besides, in experiment [4] (setting [6]), the “RBPJ occupancy at NANOG” value is “not effectively disrupted” and the “RBPJ occupancy at NAPRT1” value is reported as “not effectively disrupted”. In experiment [5], the “RBPJ occupancy at the endogenous HES1 promoter” value was “decreased RBPJ occupancy at these sites significantly” and the “RBPJ occupancy at the endogenous HEY1 promoter” value is “decreased RBPJ occupancy at these sites significantly”.
